According to ChEMBL document CHEMBL3616378 (J Med Chem, 2015):

What was measured:
[1] = target: T1, Metabotropic glutamate receptor 5 (Homo sapiens, UniProt P41594); assay: Antagonist activity at human recombinant mGlu5 receptor expressed in AV12 cells assessed as inhibition of glutamate-stimulated Ca2+ mobilization after 1 hr by FLIPR assay; assay type: functional, cell-based
[2] = target: T2, Metabotropic glutamate receptor 3 (Homo sapiens, UniProt Q14832); assay: Antagonist activity at human recombinant mGlu3 receptor expressed in AV12 cells assessed as inhibition of glutamate-stimulated Ca2+ mobilization after 1.5 hrs by FLIPR assay; assay type: functional, cell-based
T2 sequence (Q14832 whole entry): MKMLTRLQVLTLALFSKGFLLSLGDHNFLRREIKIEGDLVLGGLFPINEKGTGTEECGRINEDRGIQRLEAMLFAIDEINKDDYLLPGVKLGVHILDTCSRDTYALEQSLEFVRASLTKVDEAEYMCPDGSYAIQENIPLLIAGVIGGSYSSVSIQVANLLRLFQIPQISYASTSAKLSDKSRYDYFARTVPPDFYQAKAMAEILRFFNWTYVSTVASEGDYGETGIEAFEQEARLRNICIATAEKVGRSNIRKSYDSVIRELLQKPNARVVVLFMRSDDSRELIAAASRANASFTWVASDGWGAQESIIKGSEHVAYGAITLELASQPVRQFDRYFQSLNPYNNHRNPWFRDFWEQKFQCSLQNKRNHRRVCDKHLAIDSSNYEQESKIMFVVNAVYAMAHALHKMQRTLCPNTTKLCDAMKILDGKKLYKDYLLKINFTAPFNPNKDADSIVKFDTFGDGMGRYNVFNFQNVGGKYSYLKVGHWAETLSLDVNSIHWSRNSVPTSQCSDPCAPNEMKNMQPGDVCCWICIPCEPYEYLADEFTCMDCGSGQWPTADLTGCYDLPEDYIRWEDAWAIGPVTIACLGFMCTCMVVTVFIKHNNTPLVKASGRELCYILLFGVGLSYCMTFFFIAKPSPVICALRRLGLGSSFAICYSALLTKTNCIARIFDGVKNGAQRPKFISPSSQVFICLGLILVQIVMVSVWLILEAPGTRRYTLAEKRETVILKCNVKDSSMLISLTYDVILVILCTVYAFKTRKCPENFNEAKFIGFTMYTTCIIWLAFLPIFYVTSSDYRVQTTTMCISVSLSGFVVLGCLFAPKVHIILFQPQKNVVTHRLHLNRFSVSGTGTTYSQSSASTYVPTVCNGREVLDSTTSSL

[3] = target: Metabotropic glutamate receptor 4 (Homo sapiens, UniProt Q14833); assay: Agonist activity at human recombinant mGlu4 receptor expressed in AV12 cells assessed as stimulation of Ca2+ mobilization after 1 hr by FLIPR assay; assay type: functional, cell-based
[4] = Drug level in Sprague-Dawley rat cerebrospinal fluid at 3 mg/kg, ip after 0.5 hrs; assay type: ADME, organism-based; conditions: read-out: Drug uptake
Summary of the method: (§1)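 Male Sprague–Dawley rats received single ip doses of 1, 3 or 10 mg/kg. Cerebrospinal fluid and plasma levels were determined at 0.5, 1 and 4 h. Mean csf concentration (nM ± SEM) is reported.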

[5] = Drug level in Sprague-Dawley rat cerebrospinal fluid at 1 mg/kg, ip after 4 hrs; assay type: ADME, organism-based; conditions: read-out: Drug uptake; summary of the method: as §1
[6] = target: CYP2C9 (Homo sapiens, UniProt P11712); assay: Inhibition of human CYP2C9 at 10 uM; assay type: ADME
Summary of the method: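 Inhibition of human CYP isoforms was measured with the compound tested at 10 µM.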

[7] = tested on: Rattus norvegicus; assay: Antipsychosis activity in ip dosed Sprague-Dawley rat assessed as reduction of […] in horizontal ambulations administered 30 mins before PCP challenge measured after 60 mins; assay type: functional
[8] = Aqueous solubility of the compound at pH 7.4; assay type: physicochemical
[9] = Oral bioavailability in Sprague-Dawley rat at 5 mg/kg; assay type: ADME, organism-based; conditions: in vivo
Summary of the method: (§2)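 Compound dissolved in water, pH adjusted to 7–7.5 with NaOH; single dose to fasted male Sprague–Dawley rats (~250 g) by oral gavage, intravenous or intraperitoneal route. Serial blood (11–12 samples per rat) from jugular vein catheter into EDTA tubes, centrifuged, frozen; 25 µL plasma mixed with methanol:water (1:1) containing analogue internal standard.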

[10] = Drug level in Sprague-Dawley rat cerebrospinal fluid at 3 mg/kg, ip after 4 hrs; assay type: ADME, organism-based; conditions: read-out: Drug uptake; summary of the method: as §1
[11] = target: Metabotropic glutamate receptor 2 (Homo sapiens, UniProt Q14416, E273D/L300Q); assay: Agonist activity at human recombinant mGlu2 receptor E273D and L300Q mutant expressed in AV12 cells assessed as stimulation of Ca2+ mobilization after 1 hr by FLIPR assay; assay type: functional, cell-based
Metabotropic glutamate receptor 2 (Homo sapiens, UniProt Q14416, E273D/L300Q), sequence (Q14416 19-872 E273D/L300Q limits assumed): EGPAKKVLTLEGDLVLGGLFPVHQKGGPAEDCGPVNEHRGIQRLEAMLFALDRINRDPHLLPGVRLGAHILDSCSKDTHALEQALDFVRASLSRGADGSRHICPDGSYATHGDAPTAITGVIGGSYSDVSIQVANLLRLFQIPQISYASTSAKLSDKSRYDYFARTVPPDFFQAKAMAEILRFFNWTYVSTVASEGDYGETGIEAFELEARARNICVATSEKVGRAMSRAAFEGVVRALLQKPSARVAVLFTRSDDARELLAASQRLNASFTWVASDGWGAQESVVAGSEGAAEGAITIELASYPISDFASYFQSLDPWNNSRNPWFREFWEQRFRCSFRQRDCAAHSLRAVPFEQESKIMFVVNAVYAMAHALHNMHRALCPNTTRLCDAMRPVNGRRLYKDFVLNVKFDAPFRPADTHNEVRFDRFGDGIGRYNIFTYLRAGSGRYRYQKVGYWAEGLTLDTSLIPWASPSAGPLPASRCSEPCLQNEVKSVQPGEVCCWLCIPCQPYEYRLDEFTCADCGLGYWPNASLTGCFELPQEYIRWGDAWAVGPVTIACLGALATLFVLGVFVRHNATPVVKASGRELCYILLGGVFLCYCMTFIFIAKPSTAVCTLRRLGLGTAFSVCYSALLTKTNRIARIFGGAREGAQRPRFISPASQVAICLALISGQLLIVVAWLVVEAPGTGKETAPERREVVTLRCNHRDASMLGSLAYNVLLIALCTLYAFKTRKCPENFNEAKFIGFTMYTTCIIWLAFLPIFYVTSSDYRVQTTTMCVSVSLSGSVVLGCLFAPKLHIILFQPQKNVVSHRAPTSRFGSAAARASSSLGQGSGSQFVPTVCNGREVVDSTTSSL

[12] = AUC (0 to 24 hrs) in Sprague-Dawley rat at 1 mg/kg, ip; assay type: ADME, organism-based; set-up: dose 1 mg/kg, time < 24 hr, route intraperitoneal; conditions: in vivo
Summary of the method: (§3)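 Fasted male Sprague–Dawley rats (~250 g) received a single dose of compound dissolved in water and adjusted to pH 7–7.5 with NaOH, given iv, by oral gavage or ip. Serial blood samples (11–12 per rat) were drawn from a jugular vein catheter into EDTA and kept frozen. Plasma was mixed with methanol:water (1:1) containing an analogue internal standard for analysis. Mean plasma parameters are reported.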

[13] = Drug level in Sprague-Dawley rat cerebrospinal fluid at 1 mg/kg, ip after 0.5 hrs; assay type: ADME, organism-based; conditions: read-out: Drug uptake; summary of the method: as §1
[14] = AUC (0 to 24 hrs) in Sprague-Dawley rat at 10 mg/kg, ip; assay type: ADME, organism-based; set-up: dose 10 mg/kg, time < 24 hr, route intraperitoneal; conditions: in vivo; summary of the method: as §3
[15] = target: T2, Metabotropic glutamate receptor 3; assay: Agonist activity at human recombinant mGlu3 receptor expressed in AV12 cells assessed as inhibition of forskolin-stimulated cAMP production after 1 hr by fluorescence assay; assay type: functional, cell-based
[16] = Clearance in Sprague-Dawley rat at 1 mg/kg, iv; assay type: ADME, organism-based; conditions: in vivo; summary of the method: as §3
[17] = Half life in Sprague-Dawley rat at 5 mg/kg, po; assay type: ADME, organism-based; conditions: in vivo; summary of the method: as §3
[18] = Drug level in Sprague-Dawley rat cerebrospinal fluid at 10 mg/kg, ip after 0.5 hrs; assay type: ADME, organism-based; conditions: read-out: Drug uptake; summary of the method: as §1
[19] = Drug level in Sprague-Dawley rat cerebrospinal fluid at 1 mg/kg, ip after 1 hr; assay type: ADME, organism-based; conditions: read-out: Drug uptake; summary of the method: as §1
[20] = Tmax in Sprague-Dawley rat at 5 mg/kg, po; assay type: ADME, organism-based; conditions: in vivo; summary of the method: as §2
[21] = target: Metabotropic glutamate receptor 3 (Homo sapiens, UniProt Q14832, Q306L); assay: Agonist activity at human recombinant mGlu3 receptor Q306L mutant expressed in AV12 cells assessed as stimulation of Ca2+ mobilization after 1 hr by FLIPR assay; assay type: functional, cell-based
[22] = Bioavailability in Sprague-Dawley rat at 10 mg/kg, ip; assay type: ADME, organism-based; conditions: in vivo; summary of the method: as §3
[23] = Drug level in Sprague-Dawley rat cerebrospinal fluid at 10 mg/kg, ip after 1 hr; assay type: ADME, organism-based; conditions: read-out: Drug uptake; summary of the method: as §1
[24] = Plasma concentration in Sprague-Dawley rat at 3 mg/kg, ip after 1 hr; assay type: ADME, organism-based
Summary of the method: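 Separate experiment: single ip doses of 1, 3 and 10 mg/kg to rats, compound in water adjusted to pH 7–7.5 with NaOH; plasma (with csf) sampled at 0.5, 1 and 4 h; mean plasma concentrations ± SEM reported.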

[25] = Fraction unbound in human plasma; assay type: ADME, cell-free
[26] = target: T3, Metabotropic glutamate receptor 1 (Homo sapiens, UniProt Q13255); assay: Antagonist activity at human recombinant mGlu1 receptor expressed in AV12 cells assessed as inhibition of glutamate-stimulated Ca2+ mobilization after 1 hr by FLIPR assay; assay type: functional, cell-based
T3 sequence (Q13255 whole entry): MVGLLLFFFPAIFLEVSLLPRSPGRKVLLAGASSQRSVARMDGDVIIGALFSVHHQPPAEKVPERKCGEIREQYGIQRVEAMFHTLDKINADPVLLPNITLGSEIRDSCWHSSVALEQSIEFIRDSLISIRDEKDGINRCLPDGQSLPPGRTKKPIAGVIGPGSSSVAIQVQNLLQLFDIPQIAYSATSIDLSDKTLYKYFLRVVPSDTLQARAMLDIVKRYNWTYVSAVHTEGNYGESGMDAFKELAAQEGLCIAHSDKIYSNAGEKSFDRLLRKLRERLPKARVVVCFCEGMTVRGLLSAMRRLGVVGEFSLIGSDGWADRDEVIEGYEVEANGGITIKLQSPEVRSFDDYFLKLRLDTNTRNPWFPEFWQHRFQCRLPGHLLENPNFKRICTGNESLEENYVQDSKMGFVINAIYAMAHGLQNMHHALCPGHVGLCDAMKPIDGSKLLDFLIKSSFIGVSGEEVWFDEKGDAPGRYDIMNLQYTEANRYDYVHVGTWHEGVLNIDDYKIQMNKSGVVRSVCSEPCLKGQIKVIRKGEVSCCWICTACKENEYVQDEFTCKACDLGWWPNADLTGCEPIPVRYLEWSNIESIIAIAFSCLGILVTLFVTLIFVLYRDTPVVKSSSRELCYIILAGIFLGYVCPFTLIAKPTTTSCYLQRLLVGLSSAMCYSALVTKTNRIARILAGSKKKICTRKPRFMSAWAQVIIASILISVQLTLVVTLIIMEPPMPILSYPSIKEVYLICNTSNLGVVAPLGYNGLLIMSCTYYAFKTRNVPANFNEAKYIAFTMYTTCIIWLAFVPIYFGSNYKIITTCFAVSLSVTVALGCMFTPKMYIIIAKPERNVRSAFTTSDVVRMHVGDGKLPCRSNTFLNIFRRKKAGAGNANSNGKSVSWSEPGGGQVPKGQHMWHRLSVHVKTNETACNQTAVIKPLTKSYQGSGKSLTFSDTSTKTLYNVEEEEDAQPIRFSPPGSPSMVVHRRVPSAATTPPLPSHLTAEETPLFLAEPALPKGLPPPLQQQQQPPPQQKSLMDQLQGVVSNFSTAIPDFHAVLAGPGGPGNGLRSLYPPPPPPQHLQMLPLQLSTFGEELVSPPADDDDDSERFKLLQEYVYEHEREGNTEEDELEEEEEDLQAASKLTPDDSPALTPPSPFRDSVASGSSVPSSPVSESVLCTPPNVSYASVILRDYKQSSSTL

[27] = Solubility of the compound in DMSO at 20 uM; assay type: physicochemical
[28] = Drug level in Sprague-Dawley rat cerebrospinal fluid at 10 mg/kg, ip after 4 hrs; assay type: ADME, organism-based; conditions: read-out: Drug uptake; summary of the method: as §1
[29] = target: Metabotropic glutamate receptor 2 (Homo sapiens, UniProt Q14416, E273D); assay: Agonist activity at human recombinant mGlu2 receptor E273D mutant expressed in AV12 cells assessed as stimulation of Ca2+ mobilization after 1 hr by FLIPR assay; assay type: functional, cell-based
Metabotropic glutamate receptor 2 (Homo sapiens, UniProt Q14416, E273D), sequence (Q14416 19-872 E273D limits assumed): as the sequence (Q14416 19-872 E273D/L300Q limits assumed) above, with Q282L counted along it

[30] = target: T4, Metabotropic glutamate receptor 2 (Homo sapiens, UniProt Q14416); assay: Agonist activity at human recombinant mGlu2 receptor expressed in AV12 cells assessed as inhibition of forskolin-stimulated cAMP production after 20 min by fluorescence assay
T4 sequence (Q14416 whole entry): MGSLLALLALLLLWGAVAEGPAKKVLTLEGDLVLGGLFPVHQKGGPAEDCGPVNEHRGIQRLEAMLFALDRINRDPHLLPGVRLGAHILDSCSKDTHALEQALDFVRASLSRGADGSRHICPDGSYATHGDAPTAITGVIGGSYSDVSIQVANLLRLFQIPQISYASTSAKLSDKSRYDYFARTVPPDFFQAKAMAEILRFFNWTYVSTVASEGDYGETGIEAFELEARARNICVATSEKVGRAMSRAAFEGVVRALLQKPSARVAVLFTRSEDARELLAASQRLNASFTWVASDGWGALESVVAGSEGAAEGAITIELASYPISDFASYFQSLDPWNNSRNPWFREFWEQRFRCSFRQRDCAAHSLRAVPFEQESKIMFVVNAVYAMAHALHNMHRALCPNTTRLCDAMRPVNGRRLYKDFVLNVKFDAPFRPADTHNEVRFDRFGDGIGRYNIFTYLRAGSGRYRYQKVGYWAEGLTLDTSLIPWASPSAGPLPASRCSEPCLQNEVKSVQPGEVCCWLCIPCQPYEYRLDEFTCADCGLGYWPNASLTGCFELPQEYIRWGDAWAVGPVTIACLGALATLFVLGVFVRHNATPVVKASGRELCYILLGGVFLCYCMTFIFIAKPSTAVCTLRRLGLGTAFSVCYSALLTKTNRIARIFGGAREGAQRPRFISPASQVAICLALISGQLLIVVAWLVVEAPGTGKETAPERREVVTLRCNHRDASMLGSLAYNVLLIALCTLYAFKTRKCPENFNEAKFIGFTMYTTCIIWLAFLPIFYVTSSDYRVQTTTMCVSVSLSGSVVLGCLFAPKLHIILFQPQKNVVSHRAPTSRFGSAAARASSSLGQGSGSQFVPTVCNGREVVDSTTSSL

[31] = target: T4, Metabotropic glutamate receptor 2; assay: Agonist activity at wild type human recombinant mGlu2 receptor expressed in AV12 cells assessed as stimulation of Ca2+ mobilization after 1 hr by FLIPR assay; assay type: functional, cell-based
[32] = target: T3, Metabotropic glutamate receptor 1; assay: Agonist activity at human recombinant mGlu1 receptor expressed in AV12 cells assessed as stimulation of Ca2+ mobilization after 1 hr by FLIPR assay; assay type: functional, cell-based
[33] = target: T1, Metabotropic glutamate receptor 5; assay: Agonist activity at human recombinant mGlu5 receptor expressed in AV12 cells assessed as stimulation of Ca2+ mobilization after 1 hr by FLIPR assay; assay type: functional, cell-based
[34] = Metabolic stability of the compound in mouse hepatocytes assessed as loss of compound at 2 uM; assay type: ADME, cell-based, Hepatocyte; conditions: read-out: Drug degradation
Summary of the method: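 Hepatocytes from mouse, rat, dog and human; compound tested at 2 µM; percent loss of parent compound measured.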

[35] = target: Metabotropic glutamate receptor 7 (Homo sapiens, UniProt Q14831); assay: Agonist activity at human recombinant mGlu7 receptor expressed in AV12 cells assessed as stimulation of Ca2+ mobilization after 1 hr by FLIPR assay; assay type: functional, cell-based
[36] = tested on: Rattus norvegicus; assay: Toxicity in Sprague-Dawley rat assessed as impairment of neuromuscular coordination at 10 mg/kg, ip after 1 hr by rotarod test; assay type: organism-based; conditions: in vivo

T1 sequence (P41594 whole entry): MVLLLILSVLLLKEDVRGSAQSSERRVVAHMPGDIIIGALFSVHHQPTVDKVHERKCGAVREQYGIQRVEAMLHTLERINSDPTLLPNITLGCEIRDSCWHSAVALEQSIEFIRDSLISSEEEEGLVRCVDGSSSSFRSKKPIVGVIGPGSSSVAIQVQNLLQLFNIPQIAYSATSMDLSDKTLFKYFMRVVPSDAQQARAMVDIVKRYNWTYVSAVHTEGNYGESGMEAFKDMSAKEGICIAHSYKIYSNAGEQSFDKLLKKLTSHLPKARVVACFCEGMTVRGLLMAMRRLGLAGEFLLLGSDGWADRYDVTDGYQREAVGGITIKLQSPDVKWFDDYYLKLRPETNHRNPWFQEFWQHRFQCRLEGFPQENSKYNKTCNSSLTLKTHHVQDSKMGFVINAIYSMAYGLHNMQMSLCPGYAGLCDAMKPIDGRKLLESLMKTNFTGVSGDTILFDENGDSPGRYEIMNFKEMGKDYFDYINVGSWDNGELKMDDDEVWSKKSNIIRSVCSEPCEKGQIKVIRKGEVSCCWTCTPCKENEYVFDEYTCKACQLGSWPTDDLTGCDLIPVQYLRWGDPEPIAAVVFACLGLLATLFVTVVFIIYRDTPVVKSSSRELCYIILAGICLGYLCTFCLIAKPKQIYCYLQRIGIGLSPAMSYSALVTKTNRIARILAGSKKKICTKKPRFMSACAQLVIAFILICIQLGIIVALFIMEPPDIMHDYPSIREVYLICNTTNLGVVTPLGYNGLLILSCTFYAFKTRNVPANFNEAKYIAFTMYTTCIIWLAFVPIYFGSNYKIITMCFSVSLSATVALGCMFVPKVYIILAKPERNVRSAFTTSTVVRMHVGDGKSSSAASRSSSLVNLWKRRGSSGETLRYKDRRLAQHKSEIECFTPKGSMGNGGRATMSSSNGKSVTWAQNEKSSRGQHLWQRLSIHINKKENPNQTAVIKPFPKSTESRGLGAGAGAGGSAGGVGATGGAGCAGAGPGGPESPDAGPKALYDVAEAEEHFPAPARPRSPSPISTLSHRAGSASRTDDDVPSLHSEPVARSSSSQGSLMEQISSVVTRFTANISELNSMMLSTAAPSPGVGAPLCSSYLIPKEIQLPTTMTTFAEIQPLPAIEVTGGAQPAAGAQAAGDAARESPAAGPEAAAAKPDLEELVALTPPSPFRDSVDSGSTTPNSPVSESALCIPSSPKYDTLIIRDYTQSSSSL

## N[C@@]1(C(=O)O)C[C@@H](Sc2nc[nH]n2)[C@H]2[C@H](C(=O)O)[C@H]21
[1]
  IC50: > 12500 nM
[2]
  IC50: 25200 nM
[3]
  EC50: > 25000 nM
[4]
  concentration at 0.5 h: 97.3 nM
[5]
  concentration at 4 h: 9.7 nM
[6]
  inhibition at 10 µM: < 10%
[7]
  ED50: 1.2 mg/kg
[8]
  solubility: > 0.1 mM
[9]
  bioavailability: 4%
[10]
  concentration at 4 h: 27.5 nM
[11]
  EC50: 48.2 nM
[12]
  AUC(0-t) at 24 h: 6.01 µM·h
[13]
  concentration at 0.5 h: 48.8 nM
[14]
  AUC(0-t) at 24 h: 43.1 µM·h
[15]
  EC50: 129 nM
[16]
  clearance: 12.3 mL/min/kg
[17]
  half-life: 3.7 h
[18]
  concentration at 0.5 h: 235 nM
[19]
  concentration at 1 h: 39.9 nM
[20]
  Tmax: 0.5 h
[21]
  EC50: 2830 nM
[22]
  bioavailability: 88%
[23]
  concentration at 1 h: 272 nM
[24]
  concentration at 1 h: 4980 nM
[25]
  fraction unbound: > 0.98
[26]
  IC50: > 12500 nM
[27]
  solubility at 20 µM: > 10 mM
[28]
  concentration at 4 h: 86.7 nM
[29]
  EC50: 46.3 nM
[30]
  EC50: 5.6 nM
[31]
  EC50: 20.1 nM
[32]
  EC50: > 25000 nM
[33]
  EC50: > 25000 nM
[34]
  metabolised at 2 µM: < 10%
[35]
  EC50: > 25000 nM
[36]
  Activity: Toxic
